From PubChem BioAssay
T cruzi inh – T. cruzi replication inhibition; T. cruzi beta-gal in NIH3T3, luminescence, 90 h; inhibition, % (no concentration beside the values); 1.4% of 300,000 active; AID 1885;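 active = mean inhibition across valid replicates above about 55%, limit read from the data; inconclusive = mean below that limit but half or more replicates reach it; inactive = mean below it, under half of replicates reach it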;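 also: signal also drops with host cell toxicity which is not excluded here; higher percent means less beta-gal luminescence so fewer parasites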
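System: Mouse NIH/3T3 fibroblasts infected with β-gal-expressing T. cruzi Tulahuen C4 | Quantity: NIH/3T3 cells, 5,000 per well | Reagent: 5000 reporter trypomastigotes per well | Dosing: Compound pinned at 50 nL/well, DMSO | Schedule: 3 h host attachment, then at least 90 h co-culture | Detection: GalScreen luminescence, 60 min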
Calb FLC – C. albicans growth modulation with fluconazole; growth inhibition, % (test concentration not listed); C. albicans CaCi-2 + fluconazole, Alamar Blue growth, 48 h; 0.57% of 300,000 active; AID 1979;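 active = growth inhibition above about 58% in most replicates, limit read from the data, passing the limit was not always enough; inconclusive = exactly half the replicates above a set limit; inactive = most replicates below a set limit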;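 also: all wells also contain fluconazole at 8 µg/ml as a sub-toxic cotreatment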
CSC inhib – cancer stem cell inhibition | inhibition, % at 7.5 µM | cancer stem cell-like cells viability, luminescence | 1.1% of 300,000 active; in the data active = inhibition above about 75%; inconclusive = no clear call, values can overlap the other calls; tested in HMLE shEcad cells
SKKanGAS inh – inhibitors of SKKanGAS S. pyogenes growth in kanamycin (SK-promoter or general growth effect); BacTiter-Glo, 6 h; 1.3% of 300,000 active; inhibition, % at 7.5 µM;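 active = mean replicate score, as percent of positive control median, at least 50; inconclusive = mean below 50 but one replicate at or above 50; inactive = mean and every replicate below 50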;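 also: strain carries kanamycin resistance gene driven by streptokinase promoter and grows in 40 µg/ml kanamycin; loss of luminescence reflects streptokinase promoter inhibition or plain growth inhibition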
Beta apoptosis – blocks beta cell apoptosis; 0.8% of 300,000 active; protection from apoptosis, % (test concentration not listed); INS-1E cytokine-induced death, ATP luminescence, 48 h; percent of positive-control rescue, neutral wells zero;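 active = Every replicate reaches about 75%, or at least half do and their mean reaches it too, limit read from the data; inconclusive = At least half of replicates reach the limit but their mean does not; inactive = Under half of replicates reach the limit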;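 also: higher means more ATP so stronger rescue from cytokine killing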
Mdm2-MdmX inh – human Mdm2/MdmX binding inhibition; inhibition, % at 8 µM; AID 485346; SaOS-2 split-luciferase Mdm2/MdmX complementation, luminescence; 3% of 330,000 active; O15151+Q00987;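 active = inhibition of at least 50% at 8 µM in the primary screen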
Target sequence (O15151 whole entry, looked up): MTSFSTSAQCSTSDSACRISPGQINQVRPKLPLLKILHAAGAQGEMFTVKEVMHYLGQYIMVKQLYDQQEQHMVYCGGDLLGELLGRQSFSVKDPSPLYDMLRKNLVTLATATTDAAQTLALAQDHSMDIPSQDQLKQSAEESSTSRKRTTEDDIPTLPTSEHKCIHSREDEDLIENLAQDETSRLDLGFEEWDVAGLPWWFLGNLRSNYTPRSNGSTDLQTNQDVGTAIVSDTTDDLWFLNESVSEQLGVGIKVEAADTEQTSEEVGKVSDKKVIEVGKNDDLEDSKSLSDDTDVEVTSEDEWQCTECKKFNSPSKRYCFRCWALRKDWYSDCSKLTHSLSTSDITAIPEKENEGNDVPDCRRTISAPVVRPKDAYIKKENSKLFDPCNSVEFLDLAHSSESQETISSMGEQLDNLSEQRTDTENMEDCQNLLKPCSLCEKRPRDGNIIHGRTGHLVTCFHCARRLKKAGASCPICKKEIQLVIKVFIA
Target sequence (Q00987 whole entry, looked up): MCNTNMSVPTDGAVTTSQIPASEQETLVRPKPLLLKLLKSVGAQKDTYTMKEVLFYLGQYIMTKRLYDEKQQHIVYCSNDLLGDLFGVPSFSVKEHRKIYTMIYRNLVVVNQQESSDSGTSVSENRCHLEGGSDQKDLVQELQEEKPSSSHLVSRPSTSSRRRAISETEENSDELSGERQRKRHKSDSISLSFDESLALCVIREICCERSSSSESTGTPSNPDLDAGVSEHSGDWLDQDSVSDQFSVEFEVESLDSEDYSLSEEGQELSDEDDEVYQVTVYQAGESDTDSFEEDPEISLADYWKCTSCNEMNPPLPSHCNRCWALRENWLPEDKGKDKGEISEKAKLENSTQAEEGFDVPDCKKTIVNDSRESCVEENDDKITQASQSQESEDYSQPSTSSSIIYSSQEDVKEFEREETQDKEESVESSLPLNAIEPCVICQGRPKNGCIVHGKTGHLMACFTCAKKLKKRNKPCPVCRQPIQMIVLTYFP
Mdm2 MdmX conf – human Mdm2/MdmX binding inhibition, confirmed; shares compounds with Mdm2-MdmX inh; luminescent assay; inhibition, % at 8 µM; 55% of 10,000 active; AID 489028; in the data active = inhibition above about 40%
Full FLuc ctr – inhibits full-length luciferase, flagging false Mdm2/MdmX hits. shares compounds with Mdm2-MdmX inh. inhibition, % at 8 µM. SaOS-2 full-length luciferase counterscreen, luminescence. 77% of 6,200 active;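 active = mean inhibition at 8 µM reaching about 37%, which flags the compound as non-specific, limit read from the data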;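 also: p53-null SaOS-2 cells with luciferase driven by a doxycycline-inducible promoter; compound on cells about two nights before reading with doxycycline added after day one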
Of the large screens only hits and unclear results are named; the others gave an inactive call (follow-up assays come after a bar, where shown). Sampled rows, rich in hits. Any-hit rate of the full collection: about 5.7%.

CS(=O)c1nc(-c2ccc(Br)cc2)cc(-c2ccccc2)c1C#N (stereo not drawn)	CSC inhib 75.1, Mdm2-MdmX inh 100.3 | Mdm2 MdmX conf 87.2 | Full FLuc ctr inactive
CC1(C)CC2CC(C)(CN2C(=O)c2cc(-c3ccccc3O)on2)C1 (stereo not drawn)	Mdm2-MdmX inh 64.4 | Mdm2 MdmX conf inactive | Full FLuc ctr 67.0
CN1c2ccsc2/C(=N/NC(=O)c2c(F)cccc2F)CS1(=O)=O	none
Cn1cc(CN2CCC(C(=O)Nc3cccc(-c4cccc(F)c4)c3)CC2)cn1	none
Cc1ccc(S(=O)(=O)N2CCOCC2)cc1NC(=O)COc1cccc(Oc2ccccc2)c1	none
CCOc1ccc(OCCCC(=O)NNC(=O)c2ccncc2)cc1	none (no result: Beta apoptosis)
CC[C@]12c3[nH]c4cc(CCC(=O)N(C)C)ccc4c3CCN1C(=O)[C@@H](CC(=O)NC(C)(C)C)C[C@@H]2C(=O)N1CCN(C(=O)C2CC2)CC1	none (no result: T cruzi inh, Calb FLC, CSC inhib, SKKanGAS inh, Beta apoptosis)
COc1ccc(C(=O)NCc2ccon2)cc1OC1CCN(C(C)C)CC1	none
O=C(CS(=O)c1ccc(C(F)(F)F)cc1[N+](=O)[O-])Oc1ccccc1 (stereo not drawn)	CSC inhib 77, Mdm2-MdmX inh 52 | Mdm2 MdmX conf inactive
CN(C)S(=O)(=O)c1cccc(NC(=S)N/N=C/c2cc(Br)ccc2O)c1	T cruzi inh 57.1, Calb FLC 81.0, CSC inhib 76.8, SKKanGAS inh 107.0, Beta apoptosis 94.0, Mdm2-MdmX inh 69.9 | Mdm2 MdmX conf 78.5 | Full FLuc ctr 37.2
CCOc1cc(/C=C/C(=O)OCC(=O)NCC2CCCO2)cc(Cl)c1OC (stereo not drawn)	none (no result: T cruzi inh, Calb FLC, SKKanGAS inh)
Cc1ccc(Cn2ccc(NC(=O)c3cc(-c4cccc(Cl)c4)on3)n2)cc1	Mdm2-MdmX inh 55 | Mdm2 MdmX conf inactive
Cc1cc2c(c(/C=C/C(=O)c3ccccc3)c1)OC1(C=C2)Oc2ccccc2C(=O)N1C (stereo not drawn)	CSC inhib 138, Mdm2-MdmX inh 91 | Mdm2 MdmX conf 83 | Full FLuc ctr 48
CN1CCC(N(C)S(=O)(=O)c2ccc(NC(=O)Cc3ccc(F)cc3)cc2)CC1	none (no result: T cruzi inh, Calb FLC, CSC inhib, SKKanGAS inh, Beta apoptosis)
CCCn1nc(C(=O)Nc2nc(-c3ccccn3)cs2)c2ccccc2c1=O	Mdm2-MdmX inh 61.7 (no result: T cruzi inh, Calb FLC, CSC inhib, SKKanGAS inh) | Mdm2 MdmX conf 50.0 | Full FLuc ctr 52.6
O=C(Cc1ccc(S(=O)(=O)N2CCOCC2)s1)NCC(=O)Nc1ccccc1Br	none (no result: Calb FLC)
Cc1ccc(S(=O)(=O)CCc2nc3ccccc3n2CCC#N)cc1	Mdm2-MdmX inh 62 | Mdm2 MdmX conf inactive | Full FLuc ctr inactive
CCCCCn1c(N)c(-c2nc3ccccc3s2)c2c([N+](=O)[O-])nn(C)c(=O)c21	T cruzi inh 59.2, Mdm2-MdmX inh 87.4 | Mdm2 MdmX conf inactive
C=CCn1c(SCC(=O)Nc2ccc(N3CCOCC3)cc2)nnc1-c1ccco1	none
O=[N+]([O-])c1ccc(NC(=S)NCc2ccc(F)cc2)cc1	Mdm2-MdmX inh 74 (no result: Beta apoptosis) | Mdm2 MdmX conf inactive
COc1cc(NC(=S)N2CCN(C/C=C/c3ccccc3)CC2)cc(OC)c1	none (no result: Beta apoptosis)
Cc1cccc(C)c1OCC(=O)OC/C(O)=C(\C#N)c1nc2ccccc2[nH]1	none
C=CC[C@@H](CC(=O)N(CCO)Cc1ccccc1)C(=O)N[C@@H](COC(=O)[C@@H](CC=C)Cc1ccc(F)cc1)Cc1c[nH]c2ccccc12	Mdm2-MdmX inh 76.0 (no result: T cruzi inh, Calb FLC, CSC inhib, SKKanGAS inh) | Mdm2 MdmX conf inactive
CCCCCCCCCCCCCCCC[N+](C)(C)CCN(Cc1ccc(OC)cc1)c1ncccn1	CSC inhib 117.4, Beta apoptosis 99.7, Mdm2-MdmX inh 100.4 (no result: T cruzi inh, Calb FLC, SKKanGAS inh) | Mdm2 MdmX conf 95.8 | Full FLuc ctr inactive
CCCCCCCn1c(NC(=O)CC)nc2ccccc21	SKKanGAS inh 104, Mdm2-MdmX inh 77 | Mdm2 MdmX conf 42 | Full FLuc ctr 51
CCC(Cc1ccccc1)NS(=O)(=O)c1ccc2c(c1)NC(=O)C(C)S2 (stereo not drawn)	none
COc1cc(/C=C/C(=O)OCC(=O)N2CCCc3ccccc32)ccc1OC(F)F	none
Cc1ccccc1N1CCN(C2CCCN(C(=O)CCc3c(C)noc3C)C2)CC1 (stereo not drawn)	none
COc1ccc(-c2c(C#Cc3ccc(N(C)C)cc3)c3ccccc3n2C)cc1	Mdm2-MdmX inh 52.5 (no result: T cruzi inh, Calb FLC, CSC inhib, SKKanGAS inh) | Mdm2 MdmX conf inactive
